Hits are enriched below; roughly 1.2% of the tested compounds scored in any of these assays.
HMGR II inh: E. faecalis class II HMG-CoA reductase inhibition | purified E. faecalis HMGR, NADPH absorbance 340 nm kinetic | inhibition, % at 10 µM | 190,000 tested, 0.41% active | AID 1066;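 active means inhibition above a set limit, the median over all tested compounds plus 3 SD, cut at about 9.5% in these data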;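 further: enzyme runs in reverse so mevalonate oxidation gives rising NADPH absorbance; 0% = complete reaction with DMSO and 100% = background rate lacking mevalonate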
NCF1 inh: inhibitors of human p47phox binding. 220,000 tested, 0.53% active. p47phox/p22phox peptide binding, fluorescence polarization, 2 h. AID 1274. P14598. inhibition, % at 24.7 µM;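 active means inhibition above about 30%, limit read from the data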;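 further: 0% = p47phox with labelled peptide and 100% = labelled peptide alone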
Target sequence (P14598 whole entry, looked up): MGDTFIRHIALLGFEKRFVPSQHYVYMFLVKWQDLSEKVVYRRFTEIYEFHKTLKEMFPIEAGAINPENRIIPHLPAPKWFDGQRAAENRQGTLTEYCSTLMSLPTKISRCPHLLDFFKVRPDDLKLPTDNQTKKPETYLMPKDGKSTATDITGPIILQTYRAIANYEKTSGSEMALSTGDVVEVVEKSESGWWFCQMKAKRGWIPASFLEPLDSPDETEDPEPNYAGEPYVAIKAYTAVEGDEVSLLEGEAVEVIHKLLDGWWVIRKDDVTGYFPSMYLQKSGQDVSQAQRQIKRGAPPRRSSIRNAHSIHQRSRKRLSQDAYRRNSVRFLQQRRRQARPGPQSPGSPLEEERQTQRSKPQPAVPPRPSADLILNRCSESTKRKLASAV
DTT redox prof: compounds producing H2O2 with reducing agent – biochemical, NIH compound library profiling, artefact control for MLSCN library redox annotation, primary screen; DTT-dependent redox cycling H2O2, phenol red/HRP absorbance; 100% = 100 µM peroxide control, 0% = buffer; activation, % at 10 µM; 200,000 tested, 0.03% active; AID 878;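 active means activation of at least 50% relative to the plate's high and low controls in the primary single-dose screen; inactive means activation below 50%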;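 further: compound incubated with DTT at 0.8 mM final as the reducing agent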
PMI act hi M6P: PMI (human) activation, high substrate. 190,000 tested, 0.34% active. AID 1216. coupled PMI enzyme assay, resazurin fluorescence, 20 min; active compounds read high; 1 = untreated enzyme, 0 = substrate-free blank. P34949. activation factor at 20 µM;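 active means activation factor of 2 or more at 20 µM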
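Material: human phosphomannose isomerase with PGI, G6PDH, diaphorase coupling enzymes; amount: PMI at 15 ng/mL final; also added: Mannose-6-phosphate 1.0 mM (near-saturating) plus 0.22 mM NADP+; incubation: enzyme reaction with compound 20 min at room temperature; signal: resorufin fluorescence (Ex 544/Em 590 nm) from resazurin via diaphorase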
PMI act: activators of human phosphomannose isomerase | purified human PMI, coupled resazurin fluorescence, 20 min; active compounds read high; 1 = vehicle control, 0 substrate-free wells | activation factor at 20 µM | 190,000 tested, 0.005% active | AID 1214;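 active means activation factor of 2 or more at 20 µM, relative to plate controls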
Diaph act CS: diaphorase activation or chemical reduction counter-screen | Diaphorase/resazurin coupled assay, resorufin fluorescence, 16 min; active compounds read high; 1 = vehicle wells, 0 = NADH-free wells | activation factor at 20 µM | 190,000 tested, 0.005% active;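 active means diaphorase activity raised at least twofold by the compound at 20 µM; inactive means activation factor below 2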
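Material: Clostridium kluyveri diaphorase, purified enzyme; Quantity: enzyme 0.07 U/mL final; Medium: HEPES pH 7.4 buffer with MgCl2 and Tween 20; Dosing: single compound dose of 20 µM, 1% DMSO final; Schedule: 16 min reaction at room temperature; Measured by: red resorufin fluorescence at 544/590 nm excitation/emission.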
Starred values were filed as active, the others as inactive; nt = no result given.

SMILES	HMGR II inh	NCF1 inh	DTT redox prof	PMI act hi M6P	PMI act	Diaph act CS
N#CC(C#N)=C1C=C2C=C(N3CCCCC3)CCC2CC1 (stereo not given)	-7	113*	0	0.4	0.7	0.5
CCOC(=O)CSc1nnc(CNc2cccc(Cl)c2)n1-c1ccccc1	-2	-15	0	1	0.9	1
O=c1c(OC2OC(CO)C(O)C(O)C2O)c(-c2ccc(O)c(O)c2)oc2cc(O)cc(O)c12 (stereo not given)	16*	-9	0	0.7	0.4	0.4
COc1ccc(CN2CCC(CO)(Cc3ccccc3C(F)(F)F)CC2)c(F)c1	10*	-3	-3	1	1.1	0.9
COc1ccc(C(=O)NNc2ccccc2)cc1	-2	-5	0	2.4*	1.7	1.1
CN(CCO)c1cc(NCCCN2CCC(Cc3ccccc3)CC2)c2nonc2c1[N+](=O)[O-]	14*	1	0	0.7	0.9	0.9
COc1cccc(NC(=O)Cc2ccccc2)c1	-2	-1	1	1	0.9	0.8
O=C(/C=C/c1ccncc1)c1ccc(NC(=O)c2ccccc2F)cc1	-2	30*	1	1	1	1.1
CC(C)(C)C(=O)/C(=C/c1ccncc1)n1cncn1	-1	-5	0	1.1	1.1	1
Nc1nonc1-n1nncc1-c1ccccc1	11*	-2	0	1	1	1
CCOC(=O)c1sc(NC(=O)C2CCC2)cc1C	-2	-5	0	0.8	0.8	0.8
CN(Cc1ccccc1)c1nc(N)nc(Cl)c1C=O	14*	-6	0	0.6	1	0.9
Cc1cc(C)n2nc(SCc3nnc(-c4ccccc4Br)o3)nc2n1	-3	-9	0	1	1	0.6
CS/C(=N\S(=O)(=O)c1ccccc1)c1ccccc1	-1	0	1	2*	1.7	1
Cc1cccc(-n2c(=S)[nH]c3nc4c(cc3c2=O)COC(C)(C)C4)c1	nt	-12	nt	nt	nt	nt
Cn1c(=O)c2c(nc(N3CCN(Cc4ccccc4)CC3)n2CCSc2ncccn2)n(C)c1=O	nt	nt	nt	1	0.9	1
CN1CCS/C1=C/C=C1\SC(=S)N(CC(=O)O)C1=O	-1	-101	0	0.8	0.9	0.9
Cc1ccccc1C(=O)N[C@H](C(=O)OCC(=O)c1ccc[nH]1)C(C)C	-6	-5	0	1	1	1
COc1ccc(/C=N/NC(=O)CN(C2=NS(=O)(=O)c3ccccc32)c2ccccc2)cc1	-4	31*	0	1	0.8	0.9
CC(=O)c1c(N2CCN(Cc3ccccc3)CC2)nc(=S)n(-c2ccccc2)c1C	-8	-11	-1	2.1*	1.6	0.8
COc1ccc(-c2cc3nnc(-c4ccccc4)nc3s2)cc1	-2	5	3	2.5*	1.6	0.9
O=C(COC(=O)c1cc(S(=O)(=O)N2CCCCC2)ccc1N1CCOCC1)NC1CCS(=O)(=O)C1 (stereo not given)	14*	0	0	1.1	1.1	1
O=C(CN1CCC(O)(c2cccc(F)c2)CC1)NCCc1c[nH]c2ccccc12	nt	0	nt	nt	nt	nt
CC(CCc1ccccc1)N(C)CC(O)c1cccc([N+](=O)[O-])c1 (stereo not given)	nt	0	nt	nt	nt	nt
O=C(O)c1[nH]c2ccc([N+](=O)[O-])cc2c1-c1ccccc1	nt	-12	nt	nt	nt	nt
SMILES	HMGR II inh	NCF1 inh	DTT redox prof	PMI act hi M6P	PMI act	Diaph act CS
CCOCCCNC(=O)C(c1ccc(OC)cc1)N(Cc1ccc2c(c1)OCO2)C(=O)c1ccccc1O (stereo not given)	4	5	0	1.1	1.1	1.1
COc1cc(/C=N/NC(=O)CC23CC4CC(CC(C4)C2)C3)cc(Br)c1OCC(=O)N(C)C	-5	-8	0	1.1	1	0.9
COc1ccccc1-c1noc(-c2ccccc2C(=O)NCc2ccco2)n1	-5	-4	0	1	0.9	0.9
O=S(=O)(/N=C(/Sc1ccccc1)c1ccccc1)c1ccccc1	4	-14	0	1.1	1	0.9
Cc1cc(C)[n+](C)n1CC(O)Cn1c2ccccc2c2ccccc21 (stereo not given)	-6	-13	0	0.9	0.6	0.8
O=C(OCCN1CCOCC1)c1cccs1	-6	-3	0	0.9	0.9	0.9
COCCNC(=O)CSc1nc2cc(OC)c(OC)cc2c(=O)n1CCc1ccc(S(N)(=O)=O)cc1	0	8	1	1	1	0.9
Cc1[nH]nc2c1C(CCc1ccccc1)C(C#N)=C(N)O2 (stereo not given)	27*	4	nt	0.9	0.9	0.8
CCOC(=O)c1nnn(-c2ccc(OC)cc2)c1N	15*	5	2	1	1.1	0.9
CCCn1c(NC(=O)C2CCN(S(=O)(=O)c3cccs3)CC2)nc2ccccc21	-2	-25	0	1.1	1.2	1
CCO[C@H]1OC(C(=O)Nc2ccccc2)=C[C@@H](c2ccc(Br)cc2)[C@@H]1CCCO	-4	-15	-1	0.9	0.8	0.7
CCOC(=O)Cn1c(=O)cnc2ccccc21	-6	32*	0	1	1	0.9
Cc1ccccc1NC(=S)NCc1ccc2c(c1)cc(C)n2C	15*	10	0	0.9	0.9	0.9
Nc1nc(SCC(=O)NCCc2ccccc2)[nH]c(=O)c1-c1ccccc1	-3	-12	-1	1	1	1
CCOC(=O)c1c(CSc2nc(C)cc(C)c2C#N)n(C)c2cc(Br)c(OC(C)=O)cc12	4	-12	0	1	1	0.9
CCOc1ccc(N2C(=O)CC(SCCN)C2=O)cc1 (stereo not given)	-1	-8	1	1	1.1	0.9
O=C(CSc1nc(-c2ccccc2)nc2c1Cc1ccccc1O2)Nc1ccc(C(=O)O)cc1	15*	-101	-3	1	1.2	0.6
C(=N\n1cnnc1)/c1ccc(N2CCOCC2)s1	-2	43*	-1	0.9	1	0.9
CC1Nc2nc(N(C)C)[nH]c(=O)c2NC1C (stereo not given)	-4	-10	0	2.7*	1.8	0.9
CCCC(=O)Nc1sc(C(=O)Nc2cccc(N)c2)c(C)c1C(=O)OC	17*	-17	0	0.9	0.9	0.8
COc1ccccc1CCc1nnc(CCC(=O)NC(C)Cc2cccnc2)o1 (stereo not given)	8	12	-1	1.1	1	1.1
COc1ccc2c(c1)C(=NNC(=O)c1ccccn1)c1cc(OC)ccc1-2	-7	49*	0	1	0.9	1
Cc1ccccc1NC(=O)Cn1c(O)c(N=NC(=O)c2ccccc2O)c2ccccc21	-9	50*	0	1.1	1	1

Screening data: PubChem, several laboratories
